In ChEMBL document CHEMBL1126246, “Ester and amide derivatives of E64c as inhibitors of platelet calpains” (J Med Chem, 1992):
pIC50: −log10 of the molar value.

Columns and labels:
[1] = biological target: T1, Calpain-1 catalytic subunit (Homo sapiens, UniProt P07384); assay: The ability of compound to inhibit calpain in a preparation of lysed platelets was measured with a caseinolytic assay(assay 1); conditions: read-out: I50
T1 sequence (P07384 whole entry): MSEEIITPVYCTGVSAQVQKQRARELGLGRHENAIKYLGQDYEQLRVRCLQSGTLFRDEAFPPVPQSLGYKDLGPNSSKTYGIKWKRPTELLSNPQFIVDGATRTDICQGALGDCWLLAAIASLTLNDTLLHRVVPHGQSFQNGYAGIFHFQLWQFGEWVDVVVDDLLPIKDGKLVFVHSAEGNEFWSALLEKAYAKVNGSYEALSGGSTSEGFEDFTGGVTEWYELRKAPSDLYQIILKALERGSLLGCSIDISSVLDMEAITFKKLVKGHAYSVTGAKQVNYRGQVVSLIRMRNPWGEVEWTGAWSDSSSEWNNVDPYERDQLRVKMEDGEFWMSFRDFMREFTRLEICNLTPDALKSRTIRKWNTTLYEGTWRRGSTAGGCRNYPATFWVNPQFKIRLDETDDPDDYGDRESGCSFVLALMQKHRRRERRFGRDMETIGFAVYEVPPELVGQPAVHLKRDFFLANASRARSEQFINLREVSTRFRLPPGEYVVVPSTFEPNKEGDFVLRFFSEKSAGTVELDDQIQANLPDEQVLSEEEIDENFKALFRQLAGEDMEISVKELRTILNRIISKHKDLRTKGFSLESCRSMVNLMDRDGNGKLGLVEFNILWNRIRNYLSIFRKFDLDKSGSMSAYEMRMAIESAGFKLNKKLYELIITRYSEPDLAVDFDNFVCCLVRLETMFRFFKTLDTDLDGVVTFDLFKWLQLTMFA
Procedure, shortened: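 Washed human platelets (6 × 10⁸/mL) in Hank's solution were preincubated with inhibitor at 30 °C for 3 min. CaCl₂, Triton X-100 and [³H]casein were then added and incubated 20 min at 30 °C. The reaction was stopped with TCA, and TCA-soluble radioactivity was counted. I50 was estimated from fractional inhibition at five inhibitor concentrations.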

[2] = biological target: T1, Calpain-1 catalytic subunit; assay: The calpain inhibitory activity(I 50) was measured as ability to enter the platelet to inhibit calpain after cell lysis(assay 2); conditions: read-out: I50
Procedure, shortened: (§1)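 Washed human platelets (7 × 10⁸/mL, Hank's) were exposed to inhibitor for 15 min at 30 °C. Cells were diluted in Tyrode-HEPES pH 7.4, pelleted twice to remove free drug, resuspended in Hank's and equilibrated 3 min. They were then lysed with Triton X-100 plus CaCl₂ and [³H]casein for 20 min at 30 °C. TCA-soluble counts were measured. I50 came from a five-concentration line.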

[3] = biological target: T1, Calpain-1 catalytic subunit; assay: The calpain inhibitory activity(I 50) was measured as ability to enter the platelet and inhibit calpain in the intact cells(assay 3); (+)indicates substantial inhibition by 5-44 uM; assay type: cell-based
Procedure, shortened: (§2)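 Washed human platelets (6 × 10⁸/mL, Hank's buffer) were preincubated with compound in DMSO at 30 °C for 15 min. Final concentrations were 0.8, 5.5, 44 or 440 μM. A23187 plus CaCl₂ was added for 10 min at room temperature. Samples were boiled in SDS sample buffer with leupeptin, run on 8% SDS-PAGE and stained with Coomassie. Loss of actin-binding protein and talin was scored.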

[4] = biological target: T1, Calpain-1 catalytic subunit; assay: The calpain inhibitory activity(I 50) was measured as ability to enter the platelet and inhibit calpain in the intact cells(assay 3); (-)indicates little inhibition by 444 uM; assay type: cell-based; procedure, shortened: as §2
[5] = biological target: T1, Calpain-1 catalytic subunit; assay: The calpain inhibitory activity(I 50) was measured as ability to enter the platelet to inhibit calpain after cell lysis(assay 2); (-)indicates little inhibition by 444 uM; procedure, shortened: as §1
[6] = biological target: T1, Calpain-1 catalytic subunit; assay: The ability of compound to inhibit calpain in a preparation of lysed platelets was measured with a caseinolytic assay(assay 1); (+) indicates the compound was inhibitory, but I50 was not determined

| pIC50 [1] | pIC50 [2] | I50 [3] | I50 [4] | I50 [5] | I50 [6] | Compound |
| --- | --- | --- | --- | --- | --- | --- |
| 6.00 | 5.70 | substantial inhibition by 5-44 uM | – | – | – | CC(C)CCNC(=O)[C@H](CC(C)C)NC(=O)[C@H]1O[C@@H]1C(=O)OCCBr |
| 7.40 | – | – | Little inhibition | Little inhibition | – | CC(C)CCNC(=O)[C@H](CC(C)C)NC(=O)[C@H]1O[C@@H]1C(=O)O [E-64C] |
| 6.30 | 5.52 | substantial inhibition by 5-44 uM | – | – | – | CC(C)CCNC(=O)[C@H](CC(C)C)NC(=O)[C@H]1O[C@@H]1C(=O)OCCF |
| 5.22 | 5.40 | – | Little inhibition | – | – | CC(C)CCNC(=O)[C@H](CC(C)C)NC(=O)[C@H]1O[C@@H]1C(=O)NCCc1c[nH]c2ccc(O)cc12 |
| 5.70 | 5.70 | substantial inhibition by 5-44 uM | – | – | – | CC(C)CCNC(=O)[C@H](CC(C)C)NC(=O)[C@H]1O[C@@H]1C(=O)Oc1ccc2[nH]cc(CCNC(=O)OC(C)(C)C)c2c1 |
| 4.00 | – | – | Little inhibition | – | – | CCCCC(COC(=O)[C@H]1O[C@@H]1C(=O)N[C@@H](CC(C)C)C(=O)NCCC(C)C)NC(=O)[C@H](CC(C)C)NC(=O)OCc1ccccc1 (stereo partly drawn) |
| 5.70 | 6.52 | substantial inhibition by 5-44 uM | – | – | – | CC(C)CCNC(=O)[C@H](CC(C)C)NC(=O)[C@H]1O[C@@H]1C(=O)OCCCl |
| – | 5.70 | substantial inhibition by 5-44 uM | – | – | substantial inhibition by 5-44 uM | CC(C)CCNC(=O)[C@H](CC(C)C)NC(=O)[C@H]1O[C@@H]1C(=O)OCC(F)(F)F |
| 5.40 | 5.40 | substantial inhibition by 5-44 uM | – | – | – | CCOC(=O)[C@H]1O[C@@H]1C(=O)N[C@@H](CC(C)C)C(=O)NCCC(C)C [ALOXISTATIN] |
| – | 5.22 | substantial inhibition by 5-44 uM | – | – | substantial inhibition by 5-44 uM | CC(C)CCNC(=O)[C@H](CC(C)C)NC(=O)[C@H]1O[C@@H]1C(=O)OCCI |
| – | 5.70 | substantial inhibition by 5-44 uM | – | – | substantial inhibition by 5-44 uM | CC(C)CCNC(=O)[C@H](CC(C)C)NC(=O)[C@H]1O[C@@H]1C(=O)OCc1ccccc1Cl |
| – | 5.30 | substantial inhibition by 5-44 uM | – | – | substantial inhibition by 5-44 uM | CC(C)CCNC(=O)[C@H](CC(C)C)NC(=O)[C@H]1O[C@@H]1C(=O)OCC(Br)(Br)Br |
| 6.15 | 6.00 | substantial inhibition by 5-44 uM | – | – | – | CC(C)CCNC(=O)[C@H](CC(C)C)NC(=O)[C@H]1O[C@@H]1C(=O)OCC(Cl)(Cl)Cl |
